{"source": "paper PMC2745822", "about": "(The Journal of pharmacology and experimental therapeutics, 2008)", "key": {"M3 mAChR": {"biological_target": "M3 mAChR (Homo sapiens, UniProt P20309)", "sequence (P20309 whole entry)": "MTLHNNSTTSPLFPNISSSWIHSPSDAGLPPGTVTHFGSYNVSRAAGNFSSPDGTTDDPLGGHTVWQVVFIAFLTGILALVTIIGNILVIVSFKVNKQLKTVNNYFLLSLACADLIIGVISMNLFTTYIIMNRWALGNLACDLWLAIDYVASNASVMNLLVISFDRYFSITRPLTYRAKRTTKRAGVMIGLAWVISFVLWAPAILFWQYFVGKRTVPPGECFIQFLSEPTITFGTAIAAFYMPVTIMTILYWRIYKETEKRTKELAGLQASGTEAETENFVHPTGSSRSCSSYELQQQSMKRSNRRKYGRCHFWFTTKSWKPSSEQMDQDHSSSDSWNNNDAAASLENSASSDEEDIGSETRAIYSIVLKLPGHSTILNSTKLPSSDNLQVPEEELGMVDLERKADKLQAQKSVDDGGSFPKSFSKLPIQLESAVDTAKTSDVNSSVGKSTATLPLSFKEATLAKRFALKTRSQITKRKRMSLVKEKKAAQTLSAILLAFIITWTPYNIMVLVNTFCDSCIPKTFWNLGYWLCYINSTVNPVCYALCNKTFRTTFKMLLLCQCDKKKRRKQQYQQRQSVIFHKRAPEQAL", "test": "Calcium mobilization selectivity assay, CHO K1 cells expressing M3", "format": "cell-based", "details": "30 µM compound", "summary_of_the_method": "(§1)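 CHO K1 cells stably expressing rat M1 or human M3 or M5, coupled through endogenous Gq. Seeded 50,000 cells/well and held overnight in antibiotic-free medium at 37°C/5% CO2. Loaded with 2 µM Fluo-4 AM for 45 min at 37°C in HBSS/20 mM HEPES/2.5 mM probenecid, pH 7.4. […] Three independent experiments.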"}, "M1": {"biological_target": "T1, M1 (Homo sapiens, UniProt P11229)", "T1 sequence (P11229 1-460)": "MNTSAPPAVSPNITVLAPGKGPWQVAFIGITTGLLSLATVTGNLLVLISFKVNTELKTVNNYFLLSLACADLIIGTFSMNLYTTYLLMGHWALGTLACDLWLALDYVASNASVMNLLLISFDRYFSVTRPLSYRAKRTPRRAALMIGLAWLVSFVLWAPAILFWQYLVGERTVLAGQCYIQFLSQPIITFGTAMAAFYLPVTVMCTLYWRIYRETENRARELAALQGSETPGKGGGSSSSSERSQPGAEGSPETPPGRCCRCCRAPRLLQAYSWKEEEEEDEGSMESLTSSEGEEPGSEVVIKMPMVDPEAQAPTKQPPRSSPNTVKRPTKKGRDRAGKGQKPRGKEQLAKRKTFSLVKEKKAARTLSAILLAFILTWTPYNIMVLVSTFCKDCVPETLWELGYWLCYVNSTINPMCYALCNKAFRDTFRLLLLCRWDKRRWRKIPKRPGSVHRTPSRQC", "test": "Millipore GPCR Profiler functional screen, M1", "format": "cell-based", "details": "full agonist CRC"}, "[1]": {"test": "Formulation into homogeneous dosing solution", "format": "physicochemical", "details": "vehicles acceptable for in vivo studies", "summary_of_the_method": "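Test compound was jet-milled to uniform nanoparticles before vehicle formulation. It was then dissolved at 56.6 mg/ml in 10% Tween 80 in double-deionized water, with pH adjusted to about 7.0 using 1 N NaOH. The mixture was sonicated until a uniform homogeneous solution formed, for intraperitoneal dosing.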"}, "[2]": {"test": "Brain and plasma exposure pharmacokinetic profiling", "format": "in vivo, rat", "details": "male rats, 56.6 mg/kg i.p.; mean ± S.E.M., n = 3", "summary_of_the_method": "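Male Sprague-Dawley rats (225–250 g), fasted overnight. Test compound dissolved at 56.6 mg/ml in 10% Tween 80/water, pH ~7.0 (1 N NaOH), sonicated, and given at 56.6 mg/kg i.p. Brain and trunk plasma taken at 0.5, 1, 2 and 4 h, three rats per time point. Brain homogenized in acetonitrile/methanol and plasma precipitated with acidified acetonitrile, both with internal standard. Analyzed by positive-ESI LC-MS-MS, linear 50 ng/ml–100 µg/ml. AUC0-∞ by trapezoidal method.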"}, "M1 mAChR": {"biological_target": "T2, M1 mAChR (Rattus norvegicus, UniProt P08482)", "T2 sequence (P08482 1-460)": "T1 sequence (P11229 1-460) with A5V, T254S, P309S, R320K, A337G, I413V", "test": "Calcium mobilization selectivity assay, CHO K1 cells expressing M1", "format": "cell-based", "details": "30 µM compound", "summary_of_the_method": "as §1"}, "serotonin 2B receptor": {"biological_target": "serotonin 2B receptor (Homo sapiens, UniProt P41595)", "sequence (P41595 whole entry)": "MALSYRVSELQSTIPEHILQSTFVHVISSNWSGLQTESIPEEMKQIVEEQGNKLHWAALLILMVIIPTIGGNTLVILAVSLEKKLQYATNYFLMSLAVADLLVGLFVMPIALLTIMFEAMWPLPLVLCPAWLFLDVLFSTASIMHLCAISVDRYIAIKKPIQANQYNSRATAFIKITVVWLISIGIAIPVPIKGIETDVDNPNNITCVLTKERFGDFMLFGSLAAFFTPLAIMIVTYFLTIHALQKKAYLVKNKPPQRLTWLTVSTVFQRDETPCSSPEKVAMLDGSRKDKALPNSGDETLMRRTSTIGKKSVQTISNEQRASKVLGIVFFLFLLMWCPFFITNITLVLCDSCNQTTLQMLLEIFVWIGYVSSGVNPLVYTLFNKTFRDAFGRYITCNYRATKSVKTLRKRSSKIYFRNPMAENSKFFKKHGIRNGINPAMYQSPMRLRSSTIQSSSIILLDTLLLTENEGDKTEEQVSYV", "test": "Millipore GPCR Profiler functional screen, serotonin 2B receptor", "format": "cell-based", "details": "full agonist CRC", "summary_of_the_method": "(§2)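 Outsourced functional screening paradigm covering 16 GPCRs, chosen as family A subtypes among the closest relatives of mAChRs. Test compound was assessed for agonist, antagonist and allosteric potentiator activity by its effect on full concentration-response curves of each receptor's agonist.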"}, "rat M4 mAChR": {"biological_target": "T3, rat M4 mAChR (Rattus norvegicus, UniProt P08485)", "T3 sequence (P08485 1-478)": "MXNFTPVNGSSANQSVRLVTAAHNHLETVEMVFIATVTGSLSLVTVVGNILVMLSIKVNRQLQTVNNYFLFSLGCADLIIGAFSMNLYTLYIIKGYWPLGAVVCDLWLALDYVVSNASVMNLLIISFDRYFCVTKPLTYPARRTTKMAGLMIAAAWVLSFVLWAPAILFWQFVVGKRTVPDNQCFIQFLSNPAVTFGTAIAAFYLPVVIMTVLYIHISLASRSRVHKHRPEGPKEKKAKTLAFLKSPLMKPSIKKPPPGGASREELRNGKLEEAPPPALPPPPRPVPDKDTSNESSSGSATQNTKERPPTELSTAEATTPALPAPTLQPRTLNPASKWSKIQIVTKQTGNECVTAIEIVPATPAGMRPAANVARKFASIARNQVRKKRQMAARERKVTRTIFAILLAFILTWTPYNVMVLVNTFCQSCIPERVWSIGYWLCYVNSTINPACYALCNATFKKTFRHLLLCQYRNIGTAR", "format": "cell-based", "details": "for EC50: potentiation of an EC20 concentration of ACh"}, "rM4 receptor": {"biological_target": "T4, rM4 receptor (Rattus norvegicus, UniProt P08485)", "T4 sequence (P08485 1-478)": "T3 sequence (P08485 1-478)", "test": "[3H]NMS equilibrium radioligand binding, membranes from rM4-expressing CHO cells"}, "human M4": {"biological_target": "T5, human M4 (Homo sapiens, UniProt P08173)", "T5 sequence (P08173 1-479)": "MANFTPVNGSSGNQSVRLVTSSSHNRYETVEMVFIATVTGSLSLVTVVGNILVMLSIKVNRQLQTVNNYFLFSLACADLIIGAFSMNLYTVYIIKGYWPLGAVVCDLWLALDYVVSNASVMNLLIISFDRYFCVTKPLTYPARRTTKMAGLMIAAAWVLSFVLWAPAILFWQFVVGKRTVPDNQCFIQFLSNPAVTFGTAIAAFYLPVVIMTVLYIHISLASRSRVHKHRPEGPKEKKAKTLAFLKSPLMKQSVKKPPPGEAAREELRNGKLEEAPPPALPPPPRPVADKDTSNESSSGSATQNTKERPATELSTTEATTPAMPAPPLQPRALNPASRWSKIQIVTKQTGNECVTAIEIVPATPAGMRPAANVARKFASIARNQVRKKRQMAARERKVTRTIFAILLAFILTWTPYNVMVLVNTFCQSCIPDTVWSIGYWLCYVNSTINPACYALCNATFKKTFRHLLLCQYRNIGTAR", "test": "Millipore GPCR Profiler functional screen, human M4", "format": "cell-based", "details": "full agonist CRC", "summary_of_the_method": "as §2"}}, "note": "Changes are numbered by the printed parent chain. Where two headings read alike, the source gives them in different places."}
{"smiles": "Cc1cc(C)c2c(N)c(C(=O)NCc3ccc4c(c3)OCO4)sc2n1", "note": "[VU0152099, 3-amino-N-(benzo[d][1,3]dioxol-5-ylmethyl)-4,6-dimethylthieno[2,3-b]pyridine carboxamide]", "values": [{"measurement": "shift in the ACh CRC at M3", "setting": "M3 mAChR", "result": "No shift in the ACh CRC was observed"}, {"measurement": "potentiator activity at M1", "setting": "M1", "result": "had no potentiator activity at M1"}, {"measurement": "formulation into homogeneous dosing solution", "setting": "[1]", "result": "afforded homogeneous dosing solutions in multiple vehicles acceptable for in vivo studies"}, {"measurement": "AUC brain / AUC plasma", "setting": "[2]", "result": "0.39 ± 0.01"}, {"measurement": "Mean AUC (0-∞) brain", "setting": "[2]", "result": "4751.80 ± 666.17", "unit": "ng·h/g"}, {"measurement": "Mean AUC(0-∞) plasma", "setting": "[2]", "result": "11928.00 ± 1472.36", "unit": "ng·h/mL"}, {"measurement": "t1/2 brain", "setting": "[2]", "result": "1.25 ± 0.023", "unit": "h"}, {"measurement": "t1/2 plasma", "setting": "[2]", "result": "1.66 ± 0.39", "unit": "h"}, {"measurement": "shift in the ACh CRC at M1", "setting": "M1 mAChR", "result": "No shift in the ACh CRC was observed"}, {"measurement": "antagonist activity at serotonin 2B receptor", "setting": "serotonin 2B receptor", "result": "weak antagonist activity at serotonin 2B receptor"}, {"measurement": "maximal leftward shift of the ACh CRC", "setting": "rat M4 mAChR; 30 µM compound", "result": 30, "unit": "fold"}, {"measurement": "response in the absence of an ACh EC20 (agonist activity)", "setting": "rat M4 mAChR; compound alone", "result": "neither VU0152099 nor VU0152100 elicited a response"}, {"measurement": "Rat M4 Ach -Fold Shift", "setting": "rat M4 mAChR; leftward shift of ACh CRC, average of at least three determinations", "result": 29.7, "unit": "fold"}, {"measurement": "EC50", "setting": "rat M4 mAChR; read-out: M4 PAM activity EC50", "result": 403, "unit": "nM"}, {"measurement": "EC50", "setting": "rat M4 mAChR; read-out: Rat M4 EC50, average of at least three determinations", "result": 400, "unit": "nM"}, {"measurement": "displacement of [3H]NMS", "setting": "rM4 receptor; 0.1 nM [3H]NMS, concentrations up to 30 µM", "result": "neither M4 PAM displaced"}, {"measurement": "leftward shift in the potency of ACh to displace [3H]NMS", "setting": "rM4 receptor; 10 µM compound", "result": 25, "unit": "fold"}, {"measurement": "potentiation of ACh-induced activation of human M4", "setting": "human M4", "result": "induced a robust potentiation of ACh-induced activation of human M4"}]}
